Source: ChEMBL document CHEMBL1132971, “New azolidinediones as inhibitors of protein tyrosine phosphatase 1B with antihyperglycemic properties” (J Med Chem, 2000)
Each block holds one compound with its values, some of them ahead of it.

Assays:
Mus musculus [1] = experiment: (§1) Evaluated in vivo for their ability to decrease plasma glucose levels in diabetic C57BL/KsJ db/db mouse at a dose 100 mg/kg/day, *p indicates <0.05; format: functional
How it was run: (§2)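 Mice dosed orally once daily for 4 days; plasma glucose and insulin measured and expressed as percent change versus a vehicle-treated group (mean ± SE, 4-6 mice/group). NS is generally less than -15% change. Significance is versus vehicle-treated mice.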

Mus musculus [2] = experiment: (§3) Evaluated for their ability to decrease plasma insulin levels in mouse at a dose 100 mg/kg/day, **p indicates <0.01; format: functional
How it was run: (§4)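 Diabetic db/db or ob/ob mice dosed orally once daily for 4 days. Plasma glucose and insulin reported as percent change from a vehicle-treated group. 4-6 mice per group. Significance set at p < 0.05 or p < 0.01 versus vehicle; NS means generally less than -15% change.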

Mus musculus [3] = experiment: (§5) Evaluated in vivo for their ability to decrease plasma glucose levels in diabetic C57BL/KsJ ob/ob mouse at a dose 100 mg/kg/day, **p indicates <0.01; format: functional; how it was run: as §4
[4] = target: T1, Tyrosine-protein phosphatase non-receptor type 1 (Rattus norvegicus) (UniProt P20417); experiment: Inhibition of PTPase (PTP1B) activity in rat hepatic membrane at 50 uM concentration, using pNPP as the substrate; format: cell membranes; settings: Liver
T1 sequence (whole entry): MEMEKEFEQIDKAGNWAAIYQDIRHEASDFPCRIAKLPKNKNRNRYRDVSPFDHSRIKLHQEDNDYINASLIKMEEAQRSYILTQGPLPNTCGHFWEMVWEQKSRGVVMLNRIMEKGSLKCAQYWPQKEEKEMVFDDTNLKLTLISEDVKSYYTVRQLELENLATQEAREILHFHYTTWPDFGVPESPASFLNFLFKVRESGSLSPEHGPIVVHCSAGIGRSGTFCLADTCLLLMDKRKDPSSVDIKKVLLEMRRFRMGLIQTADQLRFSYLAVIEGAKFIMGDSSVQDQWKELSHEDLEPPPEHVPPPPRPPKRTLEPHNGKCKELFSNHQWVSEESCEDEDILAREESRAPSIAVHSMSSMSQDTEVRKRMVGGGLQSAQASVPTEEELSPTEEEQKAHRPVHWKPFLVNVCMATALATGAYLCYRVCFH
How it was run: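 Liver membranes from male Sprague-Dawley rats (100-150 g), about 30 µg protein per well. Preincubated 10 min at 37 °C with compound in 1.25% DMSO in 50 mM HEPES pH 7.4. Then 6.33 mM pNPP for 30 min at 37 °C, stopped with NaOH. p-Nitrophenol read at 410 nm. Run in triplicate. Reported as percent of untreated control.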

[5] = target: T2, Tyrosine-protein phosphatase non-receptor type 1 (Rattus norvegicus, UniProt P20417); experiment: Inhibition of PTPase activity using recombinant r-PTP1B and IR-triphosphopeptide as substrate; ND is no data.
T2 sequence (P20417 whole entry): T1 sequence (whole entry)
How it was run: (§6)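 Rat recombinant PTP1B in 33 mM TRIS-HCl, 2 mM EDTA, 50 mM β-mercaptoethanol, pH 7.4 (about 1000-2000 nmol/min/mg). Preincubated 10 min at 37 °C with or without compound in HEPES buffer pH 7.4. Released phosphate read by malachite green-ammonium molybdate at 650 nm against a phosphate standard. Quadruplicates. IC50 by four-parameter logistic fit.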

Mus musculus [6] = experiment: as §1; format: functional; how it was run: as §4; remark: listed apart in the source
[7] = target: T3, Tyrosine-protein phosphatase non-receptor type 1 (Mus musculus) (UniProt P35821); experiment: In vivo ability to decrease plasma glucose levels in diabetic C57BL/KsJ ob/ob mouse at a dose 100 mg/kg/day; format: functional, organism-based; how it was run: as §4
T3 sequence (whole entry): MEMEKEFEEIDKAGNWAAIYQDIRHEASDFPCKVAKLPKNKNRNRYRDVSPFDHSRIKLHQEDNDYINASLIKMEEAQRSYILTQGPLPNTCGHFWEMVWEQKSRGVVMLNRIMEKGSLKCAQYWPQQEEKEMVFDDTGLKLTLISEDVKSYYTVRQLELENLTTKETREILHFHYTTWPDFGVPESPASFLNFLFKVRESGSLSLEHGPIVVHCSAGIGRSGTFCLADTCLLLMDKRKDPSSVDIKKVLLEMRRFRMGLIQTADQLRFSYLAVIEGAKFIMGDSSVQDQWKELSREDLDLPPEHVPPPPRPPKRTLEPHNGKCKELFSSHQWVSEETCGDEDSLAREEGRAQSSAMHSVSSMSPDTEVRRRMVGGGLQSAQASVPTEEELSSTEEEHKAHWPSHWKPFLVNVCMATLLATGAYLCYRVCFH

[8] = target: T3, Tyrosine-protein phosphatase non-receptor type 1 (Mus musculus); experiment: Ability to decrease plasma insulin levels in mouse at a dose 100 mg/kg/day; format: functional, organism-based; how it was run: as §4
[9] = target: T1, Tyrosine-protein phosphatase non-receptor type 1 (Rattus norvegicus); experiment: Inhibition of PTPase activity using recombinant r-PTP1B as the enzyme and IR-triphosphopeptide as substrate at 50 uM; how it was run: as §6
Mus musculus [10] = experiment: as §3; format: functional; how it was run: as §2; remark: listed apart in the source
Mus musculus [11] = experiment: as §5; format: functional; how it was run: as §2; remark: listed apart in the source
Mus musculus [12] = experiment: Evaluated in vivo for their ability to decrease plasma glucose levels in diabetic C57BL/KsJ ob/ob mouse at a dose 10 mg/kg/day, *p indicates <0.05; format: functional; how it was run: as §2
[13] = target: T4, Tyrosine-protein phosphatase non-receptor type 1 (Homo sapiens, UniProt P18031); experiment: Concentration required to inhibit PTPase activity, recombinant Protein Tyrosine Phosphatase 1b as the enzyme at a concentration 2.5 uM.; how it was run: as §6
T4 sequence (P18031 whole entry): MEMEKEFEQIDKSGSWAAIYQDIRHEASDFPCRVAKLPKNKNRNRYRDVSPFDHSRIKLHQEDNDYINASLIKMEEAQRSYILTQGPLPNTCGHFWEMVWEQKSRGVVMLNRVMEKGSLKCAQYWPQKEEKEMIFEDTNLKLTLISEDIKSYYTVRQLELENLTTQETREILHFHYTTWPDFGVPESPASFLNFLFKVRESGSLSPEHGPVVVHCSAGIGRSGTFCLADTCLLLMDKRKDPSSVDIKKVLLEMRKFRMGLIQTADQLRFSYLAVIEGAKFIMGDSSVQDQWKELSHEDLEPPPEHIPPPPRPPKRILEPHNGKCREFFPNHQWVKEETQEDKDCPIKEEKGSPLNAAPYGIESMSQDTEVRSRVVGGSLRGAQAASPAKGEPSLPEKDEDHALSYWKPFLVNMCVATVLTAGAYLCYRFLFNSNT

[14] = target: T2, Tyrosine-protein phosphatase non-receptor type 1; experiment: Inhibition of PTPase activity using recombinant r-PTP1B as the enzyme and IR-triphosphopeptide as substrate; how it was run: as §6
Mus musculus [15] = experiment: Evaluated for their ability to decrease plasma insulin levels in mouse at a dose 100 mg/kg/day, *p indicates <0.05; format: functional; how it was run: as §4
Mus musculus [16] = experiment: Evaluated in vivo for their ability to decrease plasma glucose levels in diabetic C57BL/KsJ ob/ob mouse at a dose 100 mg/kg/day *p indicates <0.05; format: functional; how it was run: as §4
Mus musculus [17] = experiment: Evaluated for their ability to decrease plasma insulin levels in mouse at a dose 100 mg/kg/day,**p indicates <0.01; format: functional; how it was run: as §2
Mus musculus [18] = experiment: Evaluated in vivo for their ability to decrease plasma glucose levels in diabetic C57BL/KsJ ob/ob mouse at a dose 100 mg/kg/day,**p indicates <0.01; format: functional; how it was run: as §2
Mus musculus [19] = experiment: Evaluated for their ability to decrease plasma insulin levels in mouse at a dose 100 mg/kg/day.([…]); format: functional; how it was run: as §4
Mus musculus [20] = experiment: Evaluated in vivo for their ability to decrease plasma glucose levels in diabetic C57BL/KsJ ob/ob mouse at a dose 100 mg/kg/day.([…]); format: functional; how it was run: as §4
[21] = target: T1, Tyrosine-protein phosphatase non-receptor type 1 (Rattus norvegicus); experiment: IC50 for PTPase activity, recombinant r-PTP1B as the enzyme .
Mus musculus [22] = experiment: Evaluated in vivo for their ability to decrease plasma glucose levels in diabetic C57BL/KsJ db/db mouse at a dose 100 mg/kg/day.; format: functional; how it was run: as §4

SMILES: C/C(=C\Cn1oc(=O)[nH]c1=O)c1cccc(OCc2nc(-c3ccc(C(F)(F)F)cc3)oc2C)c1
Decrease (Mus musculus [1]): 62% | inhibition [9]: 1.9% | Decrease (Mus musculus [10]): 86% | Decrease (Mus musculus [11]): 58% | inhibition [4]: 49% | Decrease (Mus musculus [12]): 20%

SMILES: C/C(=C\Cn1oc(=O)[nH]c1=O)c1cccc(OCc2ccccn2)c1
IC50 [13]: 9 µM | inhibition [4]: 5%

SMILES: C/C(=C\Cn1sc(=O)[nH]c1=O)c1cccc(OCc2nc(-c3ccc(C(F)(F)F)cc3)oc2C)c1
IC50 [14]: 3.8 µM | Decrease (Mus musculus [15]): 26% | Decrease (Mus musculus [16]): 29% | inhibition [4]: Not significant

SMILES: Cc1oc(-c2ccc(C(F)(F)F)cc2)nc1COc1cccc(/C(=C/Cn2oc(=O)[nH]c2=O)c2ccccc2)c1
Decrease (Mus musculus [17]): 74% | inhibition [9]: 1.1% | Decrease (Mus musculus [18]): 55% | inhibition [4]: 24%

More lines, main results first:

inhibition [4]: 57% | IC50 [5]: Not significant
SMILES: C/C(=C\Cn1oc(=O)[nH]c1=O)c1cccc(OCc2nc(-c3ccc(OC(F)(F)F)cc3)oc2C)c1
Decrease (Mus musculus [1]): 41% | Decrease (Mus musculus [2]): 82% | Decrease (Mus musculus [3]): 39%

inhibition [4]: 4.3% | Decrease [7]: Not significant | Decrease [8]: Not significant
SMILES: C/C(=C\Cn1oc(=O)[nH]c1=O)c1ccc(OCc2nc(-c3ccc(C(F)(F)F)cc3)oc2C)cc1
Decrease (Mus musculus [6]): 16%

IC50 [21]: 1.5 µM | inhibition [4]: 46%
SMILES: C/C(=C\CC1SC(=O)NC1=O)c1cccc(OCc2nc(-c3ccc(OC(F)(F)F)cc3)oc2C)c1 (stereo not given)
Decrease (Mus musculus [19]): 63% | Decrease (Mus musculus [20]): 44% | Decrease (Mus musculus [22]): 18%
